Blank lines part the entries; values can stand above or below the compound they belong to.
Experiments:
Format in all cases: microsomes
Details in all cases: Microsome
[1] = target: T1, Mitochondrial amidoxime-reducing component 1 (Homo sapiens) (UniProt Q5VT66); experiment: (§1) Specific activity at molybdenum cofactor/metal-free precursor molybopterin bound human recombinant mARC1 expressed in Escherichia coli TP1000 assessed as reduction to diminazene in complete reconstituted system containing microsomal cyt b5, NADH and microsomal NADH cyt b5 reductase per mg of protein at 0.5 mM by HPLC analysis
T1 sequence (whole entry): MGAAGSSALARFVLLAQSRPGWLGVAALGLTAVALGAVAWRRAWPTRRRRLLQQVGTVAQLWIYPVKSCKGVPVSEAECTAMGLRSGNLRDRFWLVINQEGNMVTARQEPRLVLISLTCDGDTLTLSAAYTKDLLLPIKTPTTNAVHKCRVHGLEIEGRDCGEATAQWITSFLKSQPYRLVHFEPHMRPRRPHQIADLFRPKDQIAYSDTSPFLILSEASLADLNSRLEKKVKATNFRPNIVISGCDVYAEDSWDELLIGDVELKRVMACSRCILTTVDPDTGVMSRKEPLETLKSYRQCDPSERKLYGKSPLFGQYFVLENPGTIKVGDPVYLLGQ
Method in brief: (§2)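 His6-tagged human mARC1 expressed in E. coli TP1000 (22 °C, IPTG induction, 1 mM sodium molybdate added) and Ni-NTA purified. Assay mix: 100 µg mARC1, 0.05 U pig liver microsomal NADH cyt b5 reductase, 200 pmol microsomal cyt b5, 0.5 mM N-hydroxylated substrate, 1 mM NADH, 100 mM potassium phosphate pH 6.0. Omitted components as stated per line. Aerobic, 37 °C, 3 min preincubation, NADH start, 15 or 20 min, methanol stop. Product quantified by HPLC; mean ± SD, n=4.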

[2] = target: T1, Mitochondrial amidoxime-reducing component 1 (Homo sapiens); experiment: as §1, with “diminazene monoamidoxime” for “diminazene”; method in brief: as §2
[3] = target: T1, Mitochondrial amidoxime-reducing component 1 (Homo sapiens); experiment: as §1, with “debrisoquine” for “diminazene”; method in brief: as §2
[4] = target: T1, Mitochondrial amidoxime-reducing component 1 (Homo sapiens); experiment: as §1, with “pentamidine monoamidoxime” for “diminazene”; method in brief: as §2
[5] = target: T1, Mitochondrial amidoxime-reducing component 1 (Homo sapiens); experiment: as §1, with “pentamidine” for “diminazene”; method in brief: as §2
[6] = target: T1, Mitochondrial amidoxime-reducing component 1 (Homo sapiens); experiment: as §1, with “benzamidine” for “diminazene”, “in” for “in complete”, “containing” for “containing microsomal cyt b5,”, “reductase without microsomal cytochrome b5” for “reductase”; method in brief: as §2
[7] = target: T1, Mitochondrial amidoxime-reducing component 1 (Homo sapiens); experiment: as §1, with “to benzamidine” for “to diminazene”, “in” for “in complete”, “cyt b5 and” for “cyt b5,”, “NADH without” for “NADH and”, “NADH cytochrome” for “NADH cyt”; method in brief: as §2
[8] = target: T1, Mitochondrial amidoxime-reducing component 1 (Homo sapiens); experiment: as §1, with “benzamidine” for “diminazene”; method in brief: as §2
[9] = target: T1, Mitochondrial amidoxime-reducing component 1 (Homo sapiens); experiment: as §1, with “melagatran” for “diminazene”; method in brief: as §2
[10] = target: T1, Mitochondrial amidoxime-reducing component 1 (Homo sapiens); experiment: as §1, with “guanabenz” for “diminazene”; method in brief: as §2

- Activity [1]: 0.05 nmol/min
- Activity [2]: 4.31 nmol/min
Compound: N/C(=N\O)c1ccc(/N=N/Nc2ccc(/C(N)=N/O)cc2)cc1

- Activity [3]: 15.9 nmol/min
Compound: N/C(=N\O)N1CCc2ccccc2C1

- Activity [4]: 0.56 nmol/min
- Activity [5]: 0.49 nmol/min
Compound: N/C(=N\O)c1ccc(OCCCCCOc2ccc(/C(N)=N/O)cc2)cc1

- Activity [6]: 0.23 nmol/min
- Activity [7]: 0.2 nmol/min
- Activity [8]: 1.3 nmol/min
Compound: N/C(=N\O)c1ccccc1

- Activity [9]: 0.48 nmol/min
Compound: N/C(=N\O)c1ccc(CNC(=O)[C@@H]2CCN2C(=O)[C@H](NCC(=O)O)C2CCCCC2)cc1

- Activity [5]: 6.59 nmol/min
Compound: N=C(N)c1ccc(OCCCCCOc2ccc(/C(N)=N\O)cc2)cc1

- Activity [10]: 20.4 nmol/min
Compound: N=C(NO)N/N=C/c1c(Cl)cccc1Cl
